Results as given in ChEMBL document CHEMBL1128394, “Hydroxamic acids as potent inhibitors of endothelin-converting enzyme from human bronchiolar smooth muscle” (J Med Chem, 1995).
Several values for one entry are separate records, joined by “and”; a condition that tells them apart may be missing. Identical values can stand only once. Residues, ends and D or L forms follow the SMILES beside them. *: point of attachment. Cbz = O=C(OCc1ccccc1)*; NHOH = ON*

Assays:
[1] = target: T1, Endothelin-converting enzyme 1 (Homo sapiens, UniProt P42892); experiment: Inhibitory activity against human bronchiolar smooth muscle Endothelin-converting enzyme 1; assay type: tissue-based, Muscle tissue
T1 sequence (P42892 whole entry): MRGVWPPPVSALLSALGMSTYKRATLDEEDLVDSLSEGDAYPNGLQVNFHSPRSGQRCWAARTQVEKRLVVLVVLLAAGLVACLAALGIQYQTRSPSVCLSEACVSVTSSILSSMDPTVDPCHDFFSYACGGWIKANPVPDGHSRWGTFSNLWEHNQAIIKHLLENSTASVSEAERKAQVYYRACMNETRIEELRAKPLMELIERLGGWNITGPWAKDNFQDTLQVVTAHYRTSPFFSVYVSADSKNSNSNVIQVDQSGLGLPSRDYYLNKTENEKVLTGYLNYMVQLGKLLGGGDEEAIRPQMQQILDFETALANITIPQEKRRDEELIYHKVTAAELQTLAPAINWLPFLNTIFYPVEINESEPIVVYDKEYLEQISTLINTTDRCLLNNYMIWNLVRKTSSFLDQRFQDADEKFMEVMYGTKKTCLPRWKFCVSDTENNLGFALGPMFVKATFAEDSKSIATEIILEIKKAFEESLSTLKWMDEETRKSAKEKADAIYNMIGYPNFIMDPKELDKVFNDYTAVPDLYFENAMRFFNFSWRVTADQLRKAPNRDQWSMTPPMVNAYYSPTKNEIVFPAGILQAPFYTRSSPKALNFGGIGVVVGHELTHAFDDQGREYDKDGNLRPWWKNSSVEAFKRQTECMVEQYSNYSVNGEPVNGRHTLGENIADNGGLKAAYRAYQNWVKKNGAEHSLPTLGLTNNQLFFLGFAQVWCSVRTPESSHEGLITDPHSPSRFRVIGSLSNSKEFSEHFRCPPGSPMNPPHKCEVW
Procedure, shortened: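 Enzyme purified from cultured human bronchiolar smooth muscle cell membranes (octyl glucoside solubilization, ion exchange, gel filtration). Preincubated 30 min at 37 °C with inhibitor (in DMSO), then 3 μM human big ET-1 (final) added. Run 4–5 h at 37 °C in 50 mM Na-MOPS pH 7.2, 150 mM NaCl, 30 μM CaCl2, amastatin, PMSF. Stopped with EDTA. ET-1 quantified by reverse-phase HPLC with fluorescence.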

Neprilysin [2] = target: T2, Neprilysin (Oryctolagus cuniculus, UniProt P08049); experiment: Inhibitory activity against big ET-1 of Neutral endopeptidase
T2 sequence (P08049 whole entry): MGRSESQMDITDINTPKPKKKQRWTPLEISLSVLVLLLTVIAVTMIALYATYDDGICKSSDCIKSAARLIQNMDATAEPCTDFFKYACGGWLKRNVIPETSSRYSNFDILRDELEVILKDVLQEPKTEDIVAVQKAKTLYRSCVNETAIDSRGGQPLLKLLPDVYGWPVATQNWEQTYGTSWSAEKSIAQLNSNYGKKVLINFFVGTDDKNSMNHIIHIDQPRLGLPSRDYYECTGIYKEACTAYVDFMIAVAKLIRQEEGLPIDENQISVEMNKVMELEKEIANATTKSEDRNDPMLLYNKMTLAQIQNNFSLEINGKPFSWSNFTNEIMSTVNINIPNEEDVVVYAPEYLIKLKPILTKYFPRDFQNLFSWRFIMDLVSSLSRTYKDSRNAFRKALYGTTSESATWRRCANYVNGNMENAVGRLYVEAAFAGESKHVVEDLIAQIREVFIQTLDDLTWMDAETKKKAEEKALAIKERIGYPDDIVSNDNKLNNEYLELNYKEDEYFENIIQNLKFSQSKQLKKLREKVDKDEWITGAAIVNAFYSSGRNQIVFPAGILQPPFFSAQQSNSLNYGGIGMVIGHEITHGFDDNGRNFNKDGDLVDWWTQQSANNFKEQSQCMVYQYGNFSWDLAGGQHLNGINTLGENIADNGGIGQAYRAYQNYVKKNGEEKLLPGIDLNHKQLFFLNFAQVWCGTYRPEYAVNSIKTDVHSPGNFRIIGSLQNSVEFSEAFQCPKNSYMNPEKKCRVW
Procedure, shortened: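 Soluble rabbit kidney neutral endopeptidase, run under the same conditions as the ECE assay: 30 min inhibitor preincubation at 37 °C, 3 μM human big ET-1, 4–5 h at 37 °C, pH 7.2 Na-MOPS buffer with NaCl and CaCl2. ET-1 formed was measured by reverse-phase HPLC with fluorescence detection. IC50 by least-squares curve fit.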

Thermolysin = target: T3, Thermolysin (Bacillus thermoproteolyticus, UniProt P00800); experiment: Inhibitory activity against thermolysin with 0.5 uM [Leu5]-enkephalin (NEN)
T3 sequence (P00800 whole entry): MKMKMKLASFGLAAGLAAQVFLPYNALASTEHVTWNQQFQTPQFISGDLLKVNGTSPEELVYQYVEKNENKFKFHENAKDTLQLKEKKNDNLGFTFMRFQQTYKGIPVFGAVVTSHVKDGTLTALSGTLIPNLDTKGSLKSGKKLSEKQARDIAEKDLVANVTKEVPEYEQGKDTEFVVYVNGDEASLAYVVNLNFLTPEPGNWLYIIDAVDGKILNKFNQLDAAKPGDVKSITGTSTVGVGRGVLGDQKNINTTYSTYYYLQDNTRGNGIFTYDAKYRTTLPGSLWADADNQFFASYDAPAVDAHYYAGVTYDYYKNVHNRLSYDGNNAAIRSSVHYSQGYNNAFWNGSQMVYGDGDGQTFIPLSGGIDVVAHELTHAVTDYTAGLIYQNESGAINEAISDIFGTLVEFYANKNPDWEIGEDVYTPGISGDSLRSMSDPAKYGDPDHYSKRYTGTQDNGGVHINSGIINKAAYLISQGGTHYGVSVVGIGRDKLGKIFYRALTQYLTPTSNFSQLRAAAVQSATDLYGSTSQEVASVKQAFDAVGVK
Procedure, shortened: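 Thermolysin preincubated 15 min with inhibitor. Substrate 0.5 μM [3,5-3H-Tyr1][Leu]enkephalin. Reaction ran 10 min at 20 °C in 50 mM Tris-Cl pH 7.5.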

Neprilysin [3] = target: T2, Neprilysin; experiment: Inhibitory activity against Leu-enkeph of Neutral endopeptidase
Procedure, shortened: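 Soluble rabbit kidney neutral endopeptidase preincubated 15 min with inhibitor. Tritiated [Leu]enkephalin as substrate. Reaction ran 10 min at 20 °C in 50 mM Tris-Cl pH 7.5.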

| SMILES | IC50 [1] | IC50 (Neprilysin [2]) | IC50 (Thermolysin) [nM] | IC50 (Neprilysin [3]) |
| --- | --- | --- | --- | --- |
| CC(C)C[C@H](C(=O)NO)C(=O)N[C@@H](C)C(=O)NCC(N)=O | 11 nM | 40 nM | 175 | 2 nM |
| CC(C)CC(C(=O)NO)C(=O)NC(Cc1c[nH]c2ccccc12)C(=O)O (stereo not given) | 0.25 nM | 0.07 nM | 5 | 0.03 nM |
| CC(C)CC(C(=O)NO)C(=O)NC(Cc1c[nH]c2ccccc12)C(N)=O (stereo not given) | 4.8 nM | 7 nM | 2 | 2 nM |
| CC(C)C(CC(=O)NOCc1ccccc1)C(=O)NC(CC(N)=O)C(N)=O (stereo not given) | > 10000 nM |  |  |  |
| CC(C)C(C(=O)NO)C(=O)NC(CC(N)=O)C(=O)O (stereo not given) | 3 nM | 20 nM |  | 1 nM |
| CC(C)C(C(=O)NO)C(=O)NC(Cc1c[nH]c2ccccc12)C(N)=O (stereo not given) | 1.2 nM | 3 nM | 9 | 2 nM |
| CC(C)C(CNO)C(=O)NC(Cc1c[nH]c2ccccc12)C(=O)O (stereo not given) | 500 nM | 1000 nM |  | 950 nM |
| CC(C)C(C(=O)NO)C(=O)NCCC(=O)O (stereo not given) | 0.01 nM | 1 nM | 1900 | 2 nM |
| CC(C)C(CC(N)=O)C(=O)NCCC(=O)O (stereo not given) | 6500 nM |  |  |  |
| O=C(O)CCNC(=O)CC(=O)NO | 3000 nM |  |  |  |
| CC(C)C(C(=O)NO)C(=O)NC(Cc1c[nH]c2ccccc12)C(=O)O (stereo not given) | 0.2 nM | 0.03 nM | 5 | 0.4 nM |
| CC(C)C(C(=O)NO)C(=O)NCC(=O)O (stereo not given) | 6.8 nM | 8 nM |  | 3 nM |
| CC(C)C(CC(=O)NO)C(=O)NC(CC(N)=O)C(=O)O (stereo not given) | 150 nM | 750 nM |  | 170 nM |
| CC(C)CC(C(=O)NOCc1ccccc1)C(=O)NC(Cc1c[nH]c2ccccc12)C(N)=O (stereo not given) | 10000 nM |  |  |  |
| CC(C)C(CC(=O)NO)C(=O)NC(Cc1c[nH]c2ccccc12)C(=O)O (stereo not given) | 17 nM and 40 nM | 30 nM and 40 nM | 2000 | 5 nM and 18 nM |
| CC(C)C(CC(=O)NO)C(=O)NC(CC(N)=O)C(N)=O (stereo not given) | 3000 nM |  |  |  |
| CC(C)C(CC(=O)NO)C(=O)NCCC(=O)O (stereo not given) | 190 nM | 270 nM |  | 30 nM |
| CC(C)C[C@H](NC(=O)[C@@H]1CCCN1C(=O)OCc1ccccc1)C(=O)NCC(=O)NO (Cbz-Pro-Leu-Gly-{NHOH}) | 33000 nM | 2300 nM |  |  |
| CCCCC[C@H](CC(=O)NO)C(=O)N[C@H](C(=O)N1CCC[C@H]1CO)C(C)C [ACTINONIN] | 4000 nM | 8200 nM |  |  |
| C[C@H](NC(=O)[C@@H](CC(=O)NO)Cc1ccccc1)C(=O)O [KELATORPHAN] | 8 nM | 8 nM | 3 | 1 nM |
| CC(C)C[C@H](NP(=O)(O)O[C@@H]1O[C@@H](C)[C@H](O)[C@@H](O)[C@H]1O)C(=O)N[C@@H](Cc1c[nH]c2ccccc12)C(=O)O [PHOSPHORAMIDON] |  | 2 nM | 33 | 6 nM |
| O=C(O)CNC(=O)C(CS)Cc1ccccc1 (stereo not given) [THIORPHAN] | 8 nM |  |  |  |
